Assay results as given in ChEMBL document CHEMBL2021883, “Amino acid, dipeptide and pseudodipeptide conjugates of ring-substituted 8-aminoquinolines: synthesis and evaluation of anti-infective, β-haematin inhibition and cytotoxic activities” (Eur J Med Chem, 2012).
Values after ≈ are worked out from the molar mass of the structure shown. Active and inactive are the calls of the source. Unless noted, the calls are words filed in the database; no cut-off is given here.

Columns and labels:
[1] = test system: Plasmodium falciparum; assay: Antimalarial activity against chloroquine-sensitive Plasmodium falciparum D6 assessed as plasmodial LDH activity; format: functional, organism-based; conditions: Plasmodium falciparum, D6; read-out: IC50
[2] = test system: Plasmodium falciparum; assay: Antimalarial activity against chloroquine-resistant Plasmodium falciparum W2 assessed as plasmodial LDH activity; format: functional, organism-based; conditions: Plasmodium falciparum, W2; read-out: IC50
[3] = test system: Vero; assay: Cytotoxicity against african green monkey Vero cells upto 23.8 […] by neutral dye assay; format: cell-based, Chlorocebus sabaeus
Procedure, shortened: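 Vero monkey kidney cells were exposed to compound up to a highest concentration of 23.8, with viability read by neutral red uptake.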

[4] = Inhibition of beta-hematin formation; format: functional
[5] = test system: Leishmania donovani; assay: Antileishmanial activity against Leishmania donovani promastigote by Alamar Blue assay; format: functional, organism-based
[6] = Selectivity index, ratio of IC50 for african green monkey Vero cells to IC50 for chloroquine-sensitive Plasmodium falciparum D6; format: toxicity, cell-based; conditions: Vero cells versus Plasmodium falciparum D6, read-out: Ratio IC50
[7] = Selectivity index, ratio of IC50 for african green monkey Vero cells to IC50 for chloroquine-resistant Plasmodium falciparum W2; format: toxicity, cell-based; conditions: Vero cells versus Plasmodium falciparum W2, read-out: Ratio IC50
[8] = test system: Plasmodium berghei; assay: Antimalarial activity against Plasmodium berghei blood-schizont in mouse malaria model assessed as elimination of parasitemia at 100 mg/kg, po for 4 days for 4 days measured after 7 days; format: functional, organism-based; set-up: dose 100 mg/kg
Procedure, shortened: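 P. berghei-infected mice, 6 per group, received compound orally once daily for 4 days at 10, 25, 50 or 100 mg/kg/day. "Active" meant all treated animals were parasitaemia-negative up to D+7. "Curative" meant complete parasite elimination with survival to D+60. Outcomes were recorded as cured/total.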

[9] = test system: Staphylococcus aureus; assay: Antimicrobial activity against methicillin-resistant Staphylococcus aureus ATCC 43300 by CLSI method; format: functional, organism-based
[10] = test system: Mycobacterium intracellulare; assay: Antimicrobial activity against Mycobacterium intracellulare ATCC 23068 by Franzblau method; format: functional, organism-based
[11] = test system: Escherichia coli; assay: Antimicrobial activity against Escherichia coli ATCC 35218 by CLSI method; format: functional, organism-based
[12] = test system: Pseudomonas aeruginosa; assay: Antimicrobial activity against Pseudomonas aeruginosa ATCC 27853 by CLSI method; format: functional, organism-based
Procedure, shortened: (§1)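 Antibacterial testing used CLSI/NCCLS broth dilution for aerobically growing bacteria, with 20 as the highest test concentration.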

[13] = test system: Aspergillus fumigatus; assay: Antifungal activity against Aspergillus fumigatus; format: functional, organism-based
Procedure, shortened: (§2)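 Yeasts and A. fumigatus were tested by broth microdilution following the NCCLS antifungal standards. The highest test concentration was 20.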

[14] = test system: Cryptococcus neoformans; assay: Antifungal activity against Cryptococcus neoformans; format: functional, organism-based; procedure, shortened: as §2
[15] = test system: Candida albicans; assay: Antifungal activity against Candida albicans; format: functional, organism-based; procedure, shortened: as §2
[16] = test system: Mycobacterium intracellulare; assay: Antimicrobial activity against Mycobacterium intracellulare ATCC 23068 at 20 ug/ml by Franzblau method; format: functional, organism-based
[17] = test system: Mycobacterium intracellulare; assay: Bactericidal activity against Mycobacterium intracellulare ATCC 23068 at 20 ug/ml by Franzblau method; format: functional, organism-based
[18] = test system: Escherichia coli; assay: Antimicrobial activity against Escherichia coli ATCC 35218 at 20 ug/ml by CLSI method; format: functional, organism-based; procedure, shortened: as §1
[19] = test system: Escherichia coli; assay: Bactericidal activity against Escherichia coli ATCC 35218 at 20 ug/ml by CLSI method; format: functional, organism-based; procedure, shortened: as §1
[20] = test system: Candida albicans; assay: Fungicidal activity against Candida albicans at 20 ug/ml; format: functional, organism-based
Procedure, shortened: (§3)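 Broth dilution antifungal testing followed the NCCLS reference method for yeasts, with 20 as the highest test concentration. MIC was the lowest concentration with no detectable growth. MFC was the lowest concentration killing the organism.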

[21] = test system: Staphylococcus aureus; assay: Antimicrobial activity against methicillin-resistant Staphylococcus aureus ATCC 43300 at 20 ug/ml by CLSI method; format: functional, organism-based
[22] = test system: Staphylococcus aureus; assay: Bactericidal activity against methicillin-resistant Staphylococcus aureus ATCC 43300 at 20 ug/ml by CLSI method; format: functional, organism-based
Procedure, shortened: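 MBC is the lowest concentration that kills the organism. 20 was the highest concentration tested.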

[23] = test system: Candida albicans; assay: Antifungal activity against Candida albicans at 20 ug/ml; format: functional, organism-based; procedure, shortened: as §3
[24] = test system: Plasmodium berghei; assay: Antimalarial activity against Plasmodium berghei blood-schizont in mouse malaria model assessed as elimination of parasitemia at 100 mg/kg, po for 4 days for 4 days measured after 4 days; format: functional, organism-based; set-up: dose 100 mg/kg
[25] = test system: Staphylococcus aureus; assay: Antimicrobial activity against Staphylococcus aureus ATCC 29213 by CLSI method; format: functional, organism-based
[26] = Leishmania donovani, read-out: IC50

Compound | IC50 [1] | IC50 [2] | IC50 [3] | IC50 [4] | IC50 [5, 26] | selectivity ratio [6] | selectivity ratio [7] | Activity [8] | Activity [10] | Activity [11] | Activity [12] | Activity [13] | IC50 [14] | MFC [14] | MIC [14] | Activity [17] | Activity [19] | Activity [20] | Activity [9] | Activity [23] | other results
COc1cc(NC(C)CCCNC(=O)[C@H](CCCNC(=N)N)NC(=O)[C@@H](N)CCCNC(=N)N)c2nc(C(C)(C)C)ccc2c1 (stereo partly specified) | 0.97 µg/mL (≈ 1.54 µM) | 0.82 µg/mL (≈ 1.31 µM) | Non-toxic | 53 µM | 9 µg/mL (≈ 14.3 µM) | > 24.5 | > 29 | Active | inactive | inactive | inactive | inactive | 2.5 µg/mL (≈ 3.98 µM) | 5 µg/mL (≈ 7.96 µM) | 5 µg/mL (≈ 7.96 µM) | inactive | inactive | inactive |  |  | IC90 ([5]; Leishmania donovani): 31 µg/mL (≈ 49.4 µM); IC50 [9]: 7 µg/mL (≈ 11.1 µM); MBC [9]: 20 µg/mL (≈ 31.9 µM); MIC [9]: 10 µg/mL (≈ 15.9 µM); IC50 [15]: 15 µg/mL (≈ 23.9 µM); MIC [15]: 20 µg/mL (≈ 31.9 µM); Activity [16]: inactive; Activity [18]: inactive
COc1cc(NC(C)CCCNC(=O)C[C@H](NC(=O)[C@@H](N)CCCNC(=N)N)C(=O)O)c2nc(C(C)(C)C)ccc2c1 (stereo partly specified) | 3.3 µg/mL (≈ 5.62 µM) | 2.8 µg/mL (≈ 4.77 µM) | Non-toxic | 115 µM |  | > 7.2 | > 8.5 |  | inactive |  | inactive | inactive | 15 µg/mL (≈ 25.6 µM) | 20 µg/mL (≈ 34.1 µM) | 20 µg/mL (≈ 34.1 µM) | inactive | inactive | inactive | inactive | inactive | IC50 [5]: Not Active; IC90 [5]: inactive; IC50 [11]: 15 µg/mL (≈ 25.6 µM); Activity [21]: inactive; Activity [22]: inactive; Activity [16]: inactive; Activity [18]: inactive
COc1cc(NC(C)CCCNC(=O)CC[C@H](NC(=O)[C@@H](N)CCCNC(=N)N)C(=O)O)c2nc(C(C)(C)C)ccc2c1 (stereo partly specified) | 2.3 µg/mL (≈ 3.83 µM) | 2 µg/mL (≈ 3.33 µM) | Non-toxic | 96 µM |  | > 10.3 | > 11.9 | inactive | inactive | inactive | inactive | inactive | 15 µg/mL (≈ 25 µM) | 20 µg/mL (≈ 33.3 µM) | 20 µg/mL (≈ 33.3 µM) |  |  | inactive | inactive | inactive | IC50 [5]: Not Active; IC90 [5]: inactive; Activity [24]: inactive; Activity [25]: inactive
COc1cc(NC(C)CCCNC(=O)[C@H](CCCN)NC(=O)[C@@H](N)CCCN)c2nc(C(C)(C)C)ccc2c1 (stereo partly specified) | 2.5 µg/mL (≈ 4.6 µM) | 2 µg/mL (≈ 3.68 µM) | Non-toxic | 85 µM | 20 µg/mL (≈ 36.8 µM) | > 9.5 | > 11.9 | inactive | inactive | inactive | inactive | inactive | 3.5 µg/mL (≈ 6.44 µM) | 5 µg/mL (≈ 9.2 µM) | 5 µg/mL (≈ 9.2 µM) |  |  | inactive | inactive | inactive | IC90 [5]: inactive; Activity [24]: inactive; Activity [25]: inactive
COc1cc(NC(C)CCCNC(=O)[C@@H](CCCCN)NC(=O)[C@H](N)CCCCN)c2nc(C(C)(C)C)ccc2c1 (stereo partly specified) | 4.76 µg/mL (≈ 8.32 µM) | 2.8 µg/mL (≈ 4.9 µM) | Non-toxic | > 1000 µM |  | > 5 | > 8.5 | inactive | inactive | inactive | inactive | inactive | 6.5 µg/mL (≈ 11.4 µM) | 10 µg/mL (≈ 17.5 µM) | 10 µg/mL (≈ 17.5 µM) |  |  | inactive | inactive | inactive | IC50 [5]: Not Active; IC90 [5]: inactive; Activity [24]: inactive; Activity [25]: inactive
COc1cc(NC(C)CCCNC(=O)C[C@H](NC(=O)[C@@H](N)CCCCN)C(=O)O)c2nc(C(C)(C)C)ccc2c1 (stereo partly specified) | 3.8 µg/mL (≈ 6.8 µM) | 2.8 µg/mL (≈ 5.01 µM) | Non-toxic | 131 µM | 9.4 µg/mL (≈ 16.8 µM) | > 6.2 | > 8.5 |  | inactive |  | inactive | inactive | 3.5 µg/mL (≈ 6.26 µM) | 5 µg/mL (≈ 8.95 µM) | 5 µg/mL (≈ 8.95 µM) | inactive | inactive | inactive | inactive | inactive | IC90 ([5]; Leishmania donovani): 31 µg/mL (≈ 55.5 µM); IC50 [11]: 15 µg/mL (≈ 26.8 µM); MIC [11]: 20 µg/mL (≈ 35.8 µM); Activity [21]: inactive; Activity [22]: inactive; Activity [16]: inactive
COc1cc(NC(C)CCCNC(=O)[C@@H](CCCN)NC(=O)[C@H](N)CCCN)c2nc(C(C)(C)C)ccc2c1 (stereo partly specified) | 4.76 µg/mL (≈ 8.75 µM) | 3.3 µg/mL (≈ 6.07 µM) | Non-toxic | 39 µM | 20 µg/mL (≈ 36.8 µM) | > 5 | > 7.21 |  |  | inactive | inactive | inactive | 3.5 µg/mL (≈ 6.44 µM) | 5 µg/mL (≈ 9.2 µM) | 5 µg/mL (≈ 9.2 µM) | inactive | inactive | inactive | inactive | inactive | IC90 ([5]; Leishmania donovani): 38 µg/mL (≈ 69.9 µM); IC50 [10]: 10 µg/mL (≈ 18.4 µM); MIC [10]: 20 µg/mL (≈ 36.8 µM); Activity [21]: inactive; Activity [22]: inactive; Activity [18]: inactive
